Results reported in ChEMBL document CHEMBL3872208, “Synthesis and pharmacological characterization of novel N-(trans-4-(2-(4-(benzo[d]isothiazol-3-yl)piperazin-1-yl)ethyl)cyclohexyl)amides as potential multireceptor atypical antipsychotics” (Eur J Med Chem, 2016).
Active and inactive are the calls of the source. The calls are words filed in the database; no cut-off is given here.

Experiments:
[1] = tested on: CHO; experiment: Selectivity ratio of Ki for displacement of [3H]spiperone from recombinant human D2L receptor expressed in CHO cell membranes to Ki for displacement of [3H]methyl-spiperone from recombinant human D3 receptor expressed in CHO cell membranes
How it was run: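 D2L binding: CHO membranes (16 µg protein) with 0.3 nM [3H]methyl-spiperone in 50 mM Tris-HCl pH 7.4, 120 mM NaCl, 10 mM MgCl2, 1 mM EDTA, with butaclamol for nonspecific binding. D3 binding: membranes (8 µg) with 0.3 nM [3H]methyl-spiperone in the same Tris buffer with 5 mM KCl, 5 mM MgCl2, 5 mM EDTA, with (+)butaclamol for nonspecific binding. Both run 60 min at 22 °C, then GF/B filtration. Ki by Cheng–Prusoff; ratio is D2 Ki/D3 Ki.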

[2] = Stability of compound; type: physicochemical
[3] = molecular target: D(3) dopamine receptor (Homo sapiens, UniProt P35462); experiment: Displacement of [3H]methyl-spiperone from recombinant human D3 receptor expressed in CHO cell membranes after 60 mins by scintillation counting method
D(3) dopamine receptor, sequence (P35462 whole entry): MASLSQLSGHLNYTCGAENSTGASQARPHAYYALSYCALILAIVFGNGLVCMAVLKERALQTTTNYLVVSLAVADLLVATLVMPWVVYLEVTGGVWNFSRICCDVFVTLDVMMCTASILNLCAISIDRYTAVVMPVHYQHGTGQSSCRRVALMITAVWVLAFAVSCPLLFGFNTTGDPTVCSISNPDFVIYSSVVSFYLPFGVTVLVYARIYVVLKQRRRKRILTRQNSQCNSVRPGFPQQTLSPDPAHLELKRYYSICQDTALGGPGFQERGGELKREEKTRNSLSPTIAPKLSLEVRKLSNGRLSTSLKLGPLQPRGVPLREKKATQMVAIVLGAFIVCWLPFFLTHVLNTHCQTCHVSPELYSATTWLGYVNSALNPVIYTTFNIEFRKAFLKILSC

[4] = molecular target: 5-hydroxytryptamine receptor 2A (Homo sapiens, UniProt P28223); experiment: Displacement of [3H]ketanserin from recombinant human 5-HT2A receptor expressed in HEK293 cell membranes after 60 mins by scintillation counting method
5-hydroxytryptamine receptor 2A, sequence (P28223 whole entry): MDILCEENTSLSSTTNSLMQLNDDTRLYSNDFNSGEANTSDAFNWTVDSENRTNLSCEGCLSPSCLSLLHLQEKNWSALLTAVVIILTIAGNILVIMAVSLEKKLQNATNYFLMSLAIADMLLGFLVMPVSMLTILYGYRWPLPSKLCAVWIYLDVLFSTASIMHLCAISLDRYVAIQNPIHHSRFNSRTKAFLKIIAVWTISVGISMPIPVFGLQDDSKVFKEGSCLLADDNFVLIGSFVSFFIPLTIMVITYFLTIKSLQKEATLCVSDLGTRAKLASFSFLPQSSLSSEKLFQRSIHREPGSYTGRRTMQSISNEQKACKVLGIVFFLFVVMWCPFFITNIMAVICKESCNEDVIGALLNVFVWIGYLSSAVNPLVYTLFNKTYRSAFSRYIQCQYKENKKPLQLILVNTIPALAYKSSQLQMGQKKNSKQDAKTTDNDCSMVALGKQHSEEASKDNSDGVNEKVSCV

[5] = molecular target: T1, 5-hydroxytryptamine receptor 1A (Homo sapiens, UniProt P08908); experiment: Displacement of [3H]8-OH-DPAT from recombinant human 5-HT1A receptor expressed in HEK293 cell membranes after 60 mins by scintillation counting method
T1 sequence (P08908 whole entry): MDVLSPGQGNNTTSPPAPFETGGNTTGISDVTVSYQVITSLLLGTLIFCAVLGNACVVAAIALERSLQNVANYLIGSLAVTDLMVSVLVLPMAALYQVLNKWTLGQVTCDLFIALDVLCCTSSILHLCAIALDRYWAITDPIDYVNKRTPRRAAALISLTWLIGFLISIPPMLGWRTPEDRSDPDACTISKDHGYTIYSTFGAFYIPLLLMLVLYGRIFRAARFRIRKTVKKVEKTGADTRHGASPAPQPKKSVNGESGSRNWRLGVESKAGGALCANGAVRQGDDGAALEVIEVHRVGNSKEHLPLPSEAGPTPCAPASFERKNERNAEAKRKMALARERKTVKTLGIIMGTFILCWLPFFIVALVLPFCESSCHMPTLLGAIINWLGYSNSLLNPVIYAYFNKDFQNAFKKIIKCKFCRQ

[6] = molecular target: D(2) dopamine receptor (Homo sapiens, UniProt P14416); experiment: Displacement of [3H]spiperone from recombinant human D2L receptor expressed in CHO cell membranes after 60 mins by scintillation counting method
D(2) dopamine receptor, sequence (P14416 whole entry): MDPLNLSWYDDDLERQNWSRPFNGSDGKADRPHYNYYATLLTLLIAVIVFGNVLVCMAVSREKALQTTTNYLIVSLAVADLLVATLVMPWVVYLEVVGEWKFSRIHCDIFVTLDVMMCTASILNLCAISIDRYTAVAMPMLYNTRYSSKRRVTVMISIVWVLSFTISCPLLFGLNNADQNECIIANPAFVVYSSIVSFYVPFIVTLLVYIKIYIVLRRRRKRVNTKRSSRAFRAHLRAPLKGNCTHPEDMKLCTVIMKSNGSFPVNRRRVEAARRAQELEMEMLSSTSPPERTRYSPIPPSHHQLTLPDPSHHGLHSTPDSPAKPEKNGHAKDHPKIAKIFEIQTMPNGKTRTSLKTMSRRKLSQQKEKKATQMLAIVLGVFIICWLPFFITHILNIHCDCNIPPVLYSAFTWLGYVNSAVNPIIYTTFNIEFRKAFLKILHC

[7] = tested on: Rattus norvegicus; experiment: Antipsychotic activity in Sprague-Dawley rat assessed as inhibition of conditioned avoidance behavior at 1.0 to 2.0 mg/kg, ip administered as single dose measured after 1 hr; type: functional, organism-based
How it was run: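 Male SD rats (150–180 g, 6 per group) trained in automated shuttle-boxes; only rats exceeding 80% avoidance were used. Single i.p. dose of 1.0 or 2.0 mg/kg given 1 h before a 20-trial session. Read-out is percentage of avoidance (mean ± SEM, n = 6), compared with the vehicle group.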

[8] = tested on: Rattus norvegicus; experiment: Toxicity in Sprague-Dawley rat assessed as cataleptogenic effect by measuring time spent in cataleptic position at 1 to 10 mg/kg, po measured after 0.5 to 2 hrs; type: organism-based; conditions: in vivo
How it was run: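 Male SD rats (180–250 g, n = 7) dosed orally at 1.0, 3.0 or 10.0 mg/kg. Forepaws placed on a bar 0.9 cm in diameter, 11 cm high, at 30, 60 and 120 min after dosing. Time held is expressed as a percentage of the 60 s maximum (mean ± SEM).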

[9] = molecular target: T2, Muscarinic acetylcholine receptor M1 (Homo sapiens, UniProt P11229); experiment: Displacement of [3H]pirenzepine from recombinant human M1 receptor expressed in CHO cell membranes at 1 uM after 60 mins by scintillation counting method relative to control; conditions: CHO cell membranes expressing recombinant human M1 receptor, probe [3H]pirenzepine
T2 sequence (P11229 whole entry): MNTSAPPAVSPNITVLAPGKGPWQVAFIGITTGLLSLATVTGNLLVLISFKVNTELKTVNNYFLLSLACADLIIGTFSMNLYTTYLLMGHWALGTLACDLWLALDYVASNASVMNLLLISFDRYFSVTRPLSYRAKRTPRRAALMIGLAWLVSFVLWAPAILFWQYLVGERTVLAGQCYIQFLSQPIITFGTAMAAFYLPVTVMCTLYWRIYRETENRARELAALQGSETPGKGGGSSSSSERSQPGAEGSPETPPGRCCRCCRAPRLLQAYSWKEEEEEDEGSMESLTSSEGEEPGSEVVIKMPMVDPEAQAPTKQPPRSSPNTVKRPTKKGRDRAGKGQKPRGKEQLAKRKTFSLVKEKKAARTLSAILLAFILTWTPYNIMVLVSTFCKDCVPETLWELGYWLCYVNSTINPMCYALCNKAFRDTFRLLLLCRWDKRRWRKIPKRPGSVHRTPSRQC
How it was run: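 Nonspecific binding defined with […]. Filtered on PEI-soaked GF/B and scintillation counted. Expressed as percent inhibition of control specific binding at a single test concentration.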

[10] = tested on: Rattus norvegicus; experiment: Cognitive enhancement effect in Sprague-Dawley rat assessed as reversal of PCP-impaired performance by measuring increase in time spent exploring novel object in comparison to familiar object at 0.1 mg/kg, po administered 60 mins prior to test by novel object recognition assay
[11] = tested on: Rattus norvegicus; experiment: Reversal of PCP-induced hyperlocomotion activity in ip dosed Sprague-Dawley rat pretreated for 10 mins followed by PCP challenge measured after […]; type: functional, organism-based

inhibition at 1 h, 1 µM [9]	SMILES	Ratio Ki [1]	Stability [2]	Ki [3]	Ki [4]	Ki [5]	Ki [6]	inhibition [7]	Activity [8]	Activity [10]	Activity [11]
	CCOC(=O)N[C@H]1CC[C@H](CCN2CCN(c3nsc4ccccc34)CC2)CC1	12.2	Unstable	0.058 nM	0.53 nM	0.2 nM	0.71 nM				
< 20%	CN(C)C(=O)N[C@H]1CC[C@H](CCN2CCN(c3cccc(Cl)c3Cl)CC2)CC1 [CARIPRAZINE]							Active	Non-Toxic	Active	Dose-dependent effect
